Our source for the inhibition, EC50 and CC50 values is ChEMBL document CHEMBL4811254, “Beyond Basicity: Discovery of Nonbasic DENV-2 Protease Inhibitors with Potent Activity in Cell Culture” (J Med Chem, 2021).

Usually inhibition stands for the share of the control response that was lost under treatment. By pEC50 is commonly meant the EC50 on a negative log10 scale, so that one unit is a factor of ten. Usually CC50 stands for the concentration at which the toxic effect on the cells reaches its halfway point.

pEC50: −log10 of the molar value. Active and inactive are the calls of the source. No rule for the calls is given here. A value given as a limit tells only on which side of the number the result lay.

Data set [1] addresses Genome polyprotein (dengue virus type 2) (UniProt P29990). Put plainly: Inhibition of NS2B-NS3 protease in DENV2proHeLa system assessed as inhibition of luciferase signal at 12.5 uM incubated for 24 hrs by luciferase reporter gene assay. The class given is cell-based. Conditions: HeLa. The method in brief: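 Stable DENV2proHeLa cells seeded at 2 × 10⁴/well and dosed immediately, then incubated 24 h at 37 °C. Cells lysed 15 min at room temperature. Luciferase read with coelenterazine (2.75 μM in PBS) injection, luminescence 5 s. Triplicates; percent inhibition calculated relative to untreated control; background from cell-free wells.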
In general terms: Reporter assays use an easily measured gene product as a stand-in for the process of interest.

The target in another data set is Genome polyprotein (dengue virus type 2, UniProt P29990). Put plainly: Inhibition of NS2B-NS3 protease in DENV2proHeLa system assessed as inhibition of luciferase signal incubated for 24 hrs by luciferase reporter gene assay. The class given is cell-based, HeLa. The procedure, abridged:
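HeLa cells stably carrying the reporter system, 2 × 10⁴ per well, given inhibitor at seeding and held 24 h at 37 °C. Cells lysed 15 min at room temperature. Luciferase read for 5 s after injecting coelenterazine (2.75 μM in PBS). Triplicate wells per concentration; percent inhibition taken against untreated cells. EC50/EC90 from 4-parameter dose-response fit, background from cell-free wells subtracted.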

The nature of data set [2]: Cytotoxicity against human HeLa cells assessed as reduction in cell viability incubated for 24 hrs by CellTiter-Blue assay. In kind it is cell-based. The method in brief: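 Viability by CellTiter-Blue in HeLa or Huh-7 cells exposed to compound dilutions. Plates run in parallel with the reporter assay (HeLa) or the virus titer assay (Huh-7).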
Data set [3] deals with Prothrombin (Homo sapiens) (UniProt P00734). As to the kind of experiment: Inhibition of thrombin in human plasma using Boc-Val-Pro-Arg-AMC as substrate at 25 uM preincubated with enzyme for 15 mins followed by substrate addition and measured for 15 mins by fluorimetric assay. The following applies: time 30.0 min. In kind it is cell-free.
The target in a further data set is Trypsin (Homo sapiens) (UniProt P07477+P07478+P35030). Put plainly: Inhibition of trypsin (unknown origin) using Boc-Val-Pro-Arg-AMC as substrate at 50 uM preincubated with enzyme for 15 mins followed by substrate addition and measured for 15 mins by fluorimetric assay. The class given is protein assay. The following applies: time 30.0 min.

Regarding `CCCCCCCC(=O)N[C@H](C(=O)Nc1cccc(C(N)=O)c1)c1ccc(OCc2ccccc2)cc1`, in data set [1], the inhibition was found to be 66%. The pEC50 on Genome polyprotein was 5.66. In addition, the CC50 at 24 h in data set [2] was greater than 12.5 µM. In addition, the inhibition entry (in data set [3]; on Trypsin (Homo sapiens)) was “inactive” each time.

As for `CCCCCC(=O)N[C@H](C(=O)Nc1ccc(CC(N)=O)cc1)c1ccc(OCc2ccccc2)cc1`, the inhibition in data set [1] was 47%. For the same compound, the CC50 at 24 h in data set [2] is greater than 50 µM. Also, the inhibition entry (in data set [3]; on Trypsin (Homo sapiens)) was “inactive” in each case.

As for `NCCCCCC(=O)N[C@H](C(=O)NCc1ccc(C(N)=O)cc1)c1ccc(OCc2ccccc2)cc1`, in data set [1], the inhibition worked out at 14%. For the same compound, the CC50 at 24 h in data set [2] was greater than 50 µM. Besides, the inhibition result (in data set [3]; at Trypsin (Homo sapiens)) was “inactive” each time.

Consider `CCCCCC(=O)N[C@H](C(=O)NCCc1ccc(O)cc1)c1ccc(OCc2ccccc2)cc1`, for which, in data set [1], the inhibition is 58%. For the same compound, on Genome polyprotein, the pEC50 was 5.00. Besides, the CC50 at 24 h in data set [2] is greater than 25 µM. Besides, the inhibition entry (in data set [3]; at Trypsin (Homo sapiens)) was “inactive” each time.

`CCCCCC(=O)N[C@H](C(=O)Nc1ccc(OC)cc1)c1ccc(OCc2ccccc2)cc1`: the inhibition in data set [1] was 10%. For the same compound, the CC50 at 24 h in data set [2] was greater than 25 µM. Moreover, the inhibition entry (in data set [3]; on Trypsin (Homo sapiens)) was “inactive” in each case.

In the case of `CCCCCC(=O)N[C@H](C(=O)NCc1ccc(C(N)=O)cc1)c1ccc(C(F)(F)F)cc1`, the inhibition in data set [1] was determined as 31%. For the same compound, the CC50 at 24 h in data set [2] was greater than 50 µM. Moreover, the inhibition result (in data set [3]; on Trypsin (Homo sapiens)) was “inactive” in each case.

Take `CCCCCC(=O)N[C@H](C(=O)Nc1ccc(C(N)=O)cc1)c1ccc(OCc2ccccc2)cc1`: the inhibition in data set [1] came to 58%. For the same compound, the pEC50 at Genome polyprotein is 5.15. The CC50 at 24 h in data set [2] was greater than 12.5 µM. The inhibition result (in data set [3]; on Trypsin (Homo sapiens)) was “inactive” throughout.

Take `CCCCCC(=O)N[C@@H](Cc1ccccc1)C(=O)NCc1ccc(C(N)=O)cc1`: the inhibition in data set [1] is less than 10%. The CC50 at 24 h in data set [2] is greater than 50 µM. In addition, the inhibition result (in data set [3]; at Trypsin (Homo sapiens)) was “inactive” each time.

Turning to `NC(=O)c1cccc(NC(=O)[C@@H](NC(=O)c2ccc(Oc3cccc(Cl)c3)cc2)c2ccc(OCc3ccccc3)cc2)c1`, the inhibition in data set [1] was 87%. The pEC50 on Genome polyprotein was 6.00. The CC50 at 24 h in data set [2] was greater than 100 µM. Further, the inhibition result (in data set [3]; at Trypsin (Homo sapiens)) was “inactive” throughout.

For the compound `CCCCCC(=O)N[C@H](C(=O)NCC1CCC(C(N)=O)CC1)c1ccc(OCc2ccccc2)cc1` (some centres not stated), the inhibition in data set [1] was 29%. The CC50 at 24 h in data set [2] was greater than 50 µM. In addition, the inhibition result (in data set [3]; at Trypsin (Homo sapiens)) was “inactive” throughout.

Turning to `CCCCCC(=O)N[C@H](C(=O)NCc1ccc(NC(N)=O)cc1)c1ccc(OCc2ccccc2)cc1`, the inhibition entry (in data set [3]; at Trypsin (Homo sapiens)) was “inactive” each time.

As for `NC(=O)c1ccc(CNC(=O)[C@@H](NC(=O)C2CCC2)c2ccc(OCc3ccccc3)cc2)cc1`, in data set [1], the inhibition is 45%. In addition, in data set [2], the CC50 at 24 h is greater than 50 µM. In addition, the inhibition entry (in data set [3]; at Trypsin (Homo sapiens)) was “inactive” in each case.

In the case of `CCCCCC(=O)N[C@H](C(=O)NCc1ccc(C(=O)NO)cc1)c1ccc(OCc2ccccc2)cc1`, the inhibition in data set [1] came to 40%. Further, the CC50 at 24 h in data set [2] was greater than 50 µM. For the same compound, the inhibition entry (in data set [3]; on Trypsin (Homo sapiens)) was “inactive” in each case.

On to `NC(=O)c1ccc(CNC(=O)[C@@H](N)c2ccc(OCc3ccccc3)cc2)cc1`, for which the inhibition in data set [1] amounted to 33%. Moreover, the CC50 at 24 h in data set [2] is greater than 50 µM. Moreover, the inhibition result (in data set [3]; at Trypsin (Homo sapiens)) was “inactive” in each case.

Consider `NC(=O)c1ccc(CNC(=O)[C@@H](NC(=O)/C=C/c2ccccc2)c2ccc(OCc3ccccc3)cc2)cc1`, for which, in data set [1], the inhibition is 34%. Also, the CC50 at 24 h in data set [2] is greater than 50 µM. The inhibition entry (in data set [3]; on Trypsin (Homo sapiens)) was “inactive” each time.

On to `CCCCCC(=O)N[C@H](C(=O)NCc1ccccc1)c1ccc(OCc2ccccc2)cc1`, for which, in data set [1], the inhibition was less than 10%. In addition, the CC50 at 24 h in data set [2] was greater than 50 µM. Further, the inhibition result (in data set [3]; on Trypsin (Homo sapiens)) was “inactive” in each case.

Regarding `COCCOCC(=O)N[C@H](C(=O)NCc1ccc(C(N)=O)cc1)c1ccc(OCc2ccccc2)cc1`, the inhibition in data set [1] was 27%. For the same compound, in data set [2], the CC50 at 24 h is greater than 50 µM. Besides, the inhibition entry (in data set [3]; at Trypsin (Homo sapiens)) was “inactive” each time.

For `Cc1ccc(C(=O)c2cc(O)c(O)c([N+](=O)[O-])c2)cc1` [TOLCAPONE], the inhibition in data set [1] was 59%. For the same compound, the pEC50 on Genome polyprotein is 5.15. Also, the 50% cytotoxic concentration (CC50) at 24 h in data set [2] is greater than 25 µM.

In the case of `NC(=O)c1ccc(CNC(=O)[C@@H](NCc2ccccc2)c2ccc(OCc3ccccc3)cc2)cc1`, the inhibition in data set [1] stood at 36%. Also, the CC50 at 24 h in data set [2] was greater than 50 µM. In addition, the inhibition entry (in data set [3]; at Trypsin (Homo sapiens)) was “inactive” in each case.

In the case of `CCCCCC(=O)N[C@H](C(=O)Nc1ccc(S(N)(=O)=O)cc1)c1ccc(OCc2ccccc2)cc1`, the inhibition in data set [1] is less than 10%. Besides, the CC50 at 24 h in data set [2] is greater than 50 µM. For the same compound, the inhibition result (in data set [3]; at Trypsin (Homo sapiens)) was “inactive” throughout.

As to `CCCCCC(=O)N[C@H](C(=O)NCc1ccc(Cl)cc1)c1ccc(OCc2ccccc2)cc1`, the inhibition in data set [1] was determined as 14%. Further, in data set [2], the CC50 at 24 h is greater than 50 µM. Besides, the inhibition result (in data set [3]; on Trypsin (Homo sapiens)) was “inactive” in each case.

As for `CCCCCC(=O)N[C@H](C(=O)NCc1ccc(C(N)=O)cc1)c1ccc(O)cc1`, the inhibition in data set [1] was less than 10%. Besides, in data set [2], the CC50 at 24 h was greater than 100 µM. Besides, the inhibition result (in data set [3]; on Trypsin (Homo sapiens)) was “inactive” in each case.

In the case of `CCCCCC(=O)N[C@H](C(=O)NCCc1ccccc1)c1ccc(OCc2ccccc2)cc1`, the CC50 at 24 h in data set [2] is less than 12.5 µM. The inhibition entry (in data set [3]; on Trypsin (Homo sapiens)) was “inactive” in each case.

On to `CC(C)CCOc1ccc(C(=O)N[C@H](C(=O)Nc2cccc(C(N)=O)c2)c2ccc(OCc3ccccc3)cc2)cc1`, for which the inhibition in data set [1] was found to be 49%. The CC50 at 24 h in data set [2] is greater than 50 µM. For the same compound, the inhibition result (in data set [3]; on Trypsin (Homo sapiens)) was “inactive” in each case.

With `CCCC(O)C(=O)N[C@H](C(=O)NCc1ccc(C(N)=O)cc1)c1ccc(OCc2ccccc2)cc1` (some centres not stated), in data set [1], the inhibition was less than 10%. In data set [2], the CC50 at 24 h is greater than 50 µM. In addition, the inhibition result (in data set [3]; at Trypsin (Homo sapiens)) was “inactive” throughout.

In the case of `CCCCCC(=O)N[C@H](C(=O)NCc1cccc(OC)c1)c1ccc(OCc2ccccc2)cc1`, the inhibition in data set [1] was less than 10%. The CC50 at 24 h in data set [2] is greater than 50 µM. The inhibition entry (in data set [3]; on Trypsin (Homo sapiens)) was “inactive” throughout.

As to `CCCCCC(=O)N[C@H](C(=O)NCc1ccc(C(=O)O)cc1)c1ccc(OCc2ccccc2)cc1`, the inhibition in data set [1] was found to be 14%. For the same compound, in data set [2], the CC50 at 24 h was greater than 50 µM. In addition, the inhibition result (in data set [3]; at Trypsin (Homo sapiens)) was “inactive” each time.

`CCCCCC(=O)N[C@@H](C(=O)NCc1ccc(C(N)=O)cc1)c1ccc(OCc2ccccc2)cc1`: in data set [1], the inhibition came out at 35%. Besides, the CC50 at 24 h in data set [2] is greater than 50 µM. The inhibition result (in data set [3]; on Trypsin (Homo sapiens)) was “inactive” throughout.

For the compound `CCCCCC(=O)N[C@H](C(=O)Nc1ccccc1C(N)=O)c1ccc(OCc2ccccc2)cc1`, the inhibition in data set [1] worked out at 13%. In addition, the CC50 at 24 h in data set [2] is greater than 50 µM. In addition, the inhibition entry (in data set [3]; on Trypsin (Homo sapiens)) was “inactive” in each case.

`CCCCCC(=O)N[C@H](C(=O)NCc1ccc(C(N)=O)cc1)c1ccccc1`: the inhibition in data set [1] is 15%. For the same compound, the CC50 at 24 h in data set [2] is greater than 50 µM. The inhibition result (in data set [3]; at Trypsin (Homo sapiens)) was “inactive” throughout.

As for `CCCCCC(=O)N[C@@H](C(=O)NCc1ccc(C(N)=O)cc1)c1ccc(OCc2ccc(C(F)(F)F)cc2)cc1`, the inhibition in data set [1] turned out to be 42%. Besides, the CC50 at 24 h in data set [2] is greater than 50 µM. The inhibition result (in data set [3]; at Trypsin (Homo sapiens)) was “inactive” throughout.

As to `NC(=O)c1cccc(NC(=O)[C@@H](NC(=O)C2CCN(c3ccccc3)CC2)c2ccc(OCc3ccccc3)cc2)c1`, the inhibition in data set [1] was determined as 46%. For the same compound, the CC50 at 24 h in data set [2] is greater than 50 µM. The inhibition result (in data set [3]; at Trypsin (Homo sapiens)) was “inactive” throughout.

As for `CCCCCC(=O)N[C@H](C(=O)N1CCC(C(N)=O)CC1)c1ccc(OCc2ccccc2)cc1`, the inhibition in data set [1] was found to be 28%. Further, the CC50 at 24 h in data set [2] is greater than 50 µM. Further, the inhibition entry (in data set [3]; at Trypsin (Homo sapiens)) was “inactive” each time.
